Results pooled from the literature.
Protocols differ between the studies behind these lines.
CNR2: Cannabinoid receptor 2 (CNR2, Homo sapiens, UniProt P34972)
BRD9: Bromodomain-containing protein 9 (BRD9, Homo sapiens, UniProt Q9H8M2)

| Structure (SMILES) | target | test | conditions | measurement | result |
| --- | --- | --- | --- | --- | --- |
| C1=C/COCc2cc(ccc2OCCN2CCCC2)Nc2nccc(n2)-c2cccc(c2)COC/1 | Bone morphogenetic protein receptor type-1A (BMPR1A, Homo sapiens, UniProt P36894) | binding | 0.1 µM | remaining binding | 89% |
| CCCC[C@H](NC(C)=O)C(=O)N[C@H]1CC(=O)NCCCC[C@@H](C(=O)N2CCC[C@@H]2C(=O)N[C@@H](C(=O)N2CCC[C@@H]2C(N)=O)C(C)C)NC(=O)[C@H](Cc2c[nH]c3ccccc23)NC(=O)[C@H](CCCNC(=N)N)NC(=O)[C@@H](Cc2ccccc2)NC(=O)[C@@H]2CCCN2C1=O | Melanocortin receptor 5 (MC5R, Homo sapiens, UniProt P33032) | cAMP, agonist |  | Emax | 102% |
| CCN1/C(=C/C(C)=O)Sc2ccc(F)cc21 | CNR2 | ligand displacement, radioligand | 10 µM | inhibition | 16.8% |
| COc1cc(-c2cc(C(C)=O)n3ccccc23)cc(OC)c1CN1CC(O)C1 | BRD9 | thermal stability, DSF | 200 µM | ΔTm | 14.8 °C |
| CN(C)CCOC(=O)COc1ccc(Cl)cc1 | CNR2 | ligand displacement, radioligand | 1 µM, cell membranes | inhibition | -3.85% |
| CC(=O)ON=C1C=CC(=C(C#N)c2ccccc2)C=C1 | Serine/threonine-protein kinase haspin (HASPIN, Homo sapiens, UniProt Q8TF76) | enzyme activity, inhibitor, ADP detection | 2 µM | activity vs control | 76% |
| Cc1cc(O)c(-c2ccc([C@@H](C)CN(C)C)cc2)c2c1[nH]c(=O)c1sccc12 | STE20-related kinase adapter protein beta (Homo sapiens, UniProt Q9C0K7) | enzyme activity, inhibitor | 0.1 µM, lysate | inhibition | 18.9% |
| COc1cc(-c2cc(C(C)=O)n3ccccc23)c(OC)cc1C(=O)N(C)C | BRD9 | thermal stability, DSF | 200 µM | ΔTm | 13.5 °C |
| COc1ccc2oc(-c3ccc4nc(N)oc4c3)c/c(=N\c3ccccc3NC(=O)CCN)c2c1 | Phosphatidylinositol 5-phosphate 4-kinase type-2 alpha (PIP4K2A, Homo sapiens, UniProt P48426) | binding | 1 µM | remaining binding | 108% |
| CC(=O)c1cc(-c2cccc(C(F)(F)F)c2)c2ccccn12 | BRD9 | thermal stability, DSF | 200 µM | ΔTm | 3 °C |
| CCCCC(=O)Nc1ccc(-c2ccc3ncn(CCC)c(=O)c3c2)cn1 | Activin receptor type-2A (ACVR2A, Homo sapiens, UniProt P27037) | binding, competition with immobilised ligand | 0.5 µM | remaining binding | 95% |
| COc1cc(-c2cc(C(C)=O)n3ccccc23)c(OC)cc1C(C)=O | BRD9 | thermal stability, DSF | 200 µM | ΔTm | 7.5 °C |
| NC/C(=C\F)COc1cccc(Cn2c(=S)[nH]c(=O)c3[nH]cnc32)c1 | Beta-2 adrenergic receptor (ADRB2, Homo sapiens, UniProt P07550) | ligand displacement, radioligand | 10 µM | inhibition | < 50% |
| COc1cc(-c2cc(C(C)=O)n3ccccc23)cc(OC)c1CN(C)C | BRD9 | thermal stability, DSF | 200 µM | ΔTm | 16.5 °C |
| Cc1ncc(-c2cc3cc(-c4c(C)ccc(O)c4C)cnc3[nH]2)cn1 | Membrane-associated tyrosine- and threonine-specific cdc2-inhibitory kinase (PKMYT1, Homo sapiens, UniProt Q99640) | cell-free assay, TR-FRET | 0.1235 µM | inhibition | 97.2% |
